Tests used:
[1] = biological target: Phosphatidylinositol 4-phosphate 5-kinase type-1 alpha (Homo sapiens) (UniProt Q99755); assay: Inhibition of PIP5K1A at 3 uM
[2] = biological target: Serine/threonine-protein kinase 16 (Homo sapiens) (UniProt O75716); assay: Inhibition of STK16 at 3 uM
[3] = biological target: Serine/threonine-protein kinase TAO1 (Homo sapiens) (UniProt Q7L7X3); assay: Inhibition of TAOK1 at 3 uM
[4] = biological target: STE20-like serine/threonine-protein kinase (Homo sapiens) (UniProt Q9H2G2); assay: Inhibition of SLK at 3 uM
[5] = biological target: Testis-specific serine/threonine-protein kinase 1 (Homo sapiens) (UniProt Q9BXA7); assay: Inhibition of TSSK1 at 3 uM
[6] = biological target: Angiopoietin-1 receptor (Homo sapiens) (UniProt Q02763); assay: Inhibition of TIE2 at 3 uM
[7] = biological target: Serine/threonine-protein kinase tousled-like 2 (Homo sapiens) (UniProt Q86UE8); assay: Inhibition of TLK2 at 3 uM
[8] = biological target: T1, Epidermal growth factor receptor (Homo sapiens) (UniProt P04626+P00533+Q15303+P21860); assay: Inhibition of EGFR S752-I759del mutant at 3 uM; format: protein assay
Procedure, shortened: (§1)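 Single-concentration kinase panel scoring: each value is the percentage of enzyme activity remaining relative to a DMSO-only control. An activity statistically indistinct from DMSO control was scored "no hit".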

[9] = system: Mast/stem cell growth factor receptor Kit (Homo sapiens), P10721 [V559D,V654A]; assay: Inhibition of KIT V559D,V654A mutant at 3 uM
Chain of Mast/stem cell growth factor receptor Kit (Homo sapiens), P10721 [V559D,V654A] (P10721 whole entry V559D/V654A): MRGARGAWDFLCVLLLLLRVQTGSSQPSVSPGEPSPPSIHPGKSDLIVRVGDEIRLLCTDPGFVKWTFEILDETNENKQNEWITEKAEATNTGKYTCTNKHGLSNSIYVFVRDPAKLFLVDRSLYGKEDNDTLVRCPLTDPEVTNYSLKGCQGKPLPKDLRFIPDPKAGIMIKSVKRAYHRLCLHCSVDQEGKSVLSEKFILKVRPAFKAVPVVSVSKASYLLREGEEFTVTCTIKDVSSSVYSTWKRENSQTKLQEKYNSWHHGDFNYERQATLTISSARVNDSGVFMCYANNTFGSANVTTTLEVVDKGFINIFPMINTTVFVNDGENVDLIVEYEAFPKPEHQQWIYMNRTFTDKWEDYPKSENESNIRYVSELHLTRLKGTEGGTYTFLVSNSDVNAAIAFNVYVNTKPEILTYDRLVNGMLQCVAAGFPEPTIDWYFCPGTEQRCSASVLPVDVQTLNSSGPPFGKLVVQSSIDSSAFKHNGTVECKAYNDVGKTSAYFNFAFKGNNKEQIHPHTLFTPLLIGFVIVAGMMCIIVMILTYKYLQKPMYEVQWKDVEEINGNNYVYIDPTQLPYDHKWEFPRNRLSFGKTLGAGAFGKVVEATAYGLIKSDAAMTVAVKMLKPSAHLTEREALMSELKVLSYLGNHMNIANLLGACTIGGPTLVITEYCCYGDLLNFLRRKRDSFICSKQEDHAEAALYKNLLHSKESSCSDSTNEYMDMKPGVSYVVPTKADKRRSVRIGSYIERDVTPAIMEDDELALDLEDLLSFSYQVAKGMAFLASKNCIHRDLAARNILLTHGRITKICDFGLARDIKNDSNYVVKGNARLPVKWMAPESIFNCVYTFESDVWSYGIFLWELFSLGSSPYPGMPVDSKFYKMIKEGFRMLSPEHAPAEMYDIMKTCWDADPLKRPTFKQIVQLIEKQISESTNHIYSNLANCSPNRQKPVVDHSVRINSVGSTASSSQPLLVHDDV

[10] = biological target: Serine/threonine-protein kinase LATS1 (Homo sapiens) (UniProt O95835); assay: Inhibition of LATS1 at 3 uM
Chain of Serine/threonine-protein kinase LATS1 (Homo sapiens) (O95835 whole entry): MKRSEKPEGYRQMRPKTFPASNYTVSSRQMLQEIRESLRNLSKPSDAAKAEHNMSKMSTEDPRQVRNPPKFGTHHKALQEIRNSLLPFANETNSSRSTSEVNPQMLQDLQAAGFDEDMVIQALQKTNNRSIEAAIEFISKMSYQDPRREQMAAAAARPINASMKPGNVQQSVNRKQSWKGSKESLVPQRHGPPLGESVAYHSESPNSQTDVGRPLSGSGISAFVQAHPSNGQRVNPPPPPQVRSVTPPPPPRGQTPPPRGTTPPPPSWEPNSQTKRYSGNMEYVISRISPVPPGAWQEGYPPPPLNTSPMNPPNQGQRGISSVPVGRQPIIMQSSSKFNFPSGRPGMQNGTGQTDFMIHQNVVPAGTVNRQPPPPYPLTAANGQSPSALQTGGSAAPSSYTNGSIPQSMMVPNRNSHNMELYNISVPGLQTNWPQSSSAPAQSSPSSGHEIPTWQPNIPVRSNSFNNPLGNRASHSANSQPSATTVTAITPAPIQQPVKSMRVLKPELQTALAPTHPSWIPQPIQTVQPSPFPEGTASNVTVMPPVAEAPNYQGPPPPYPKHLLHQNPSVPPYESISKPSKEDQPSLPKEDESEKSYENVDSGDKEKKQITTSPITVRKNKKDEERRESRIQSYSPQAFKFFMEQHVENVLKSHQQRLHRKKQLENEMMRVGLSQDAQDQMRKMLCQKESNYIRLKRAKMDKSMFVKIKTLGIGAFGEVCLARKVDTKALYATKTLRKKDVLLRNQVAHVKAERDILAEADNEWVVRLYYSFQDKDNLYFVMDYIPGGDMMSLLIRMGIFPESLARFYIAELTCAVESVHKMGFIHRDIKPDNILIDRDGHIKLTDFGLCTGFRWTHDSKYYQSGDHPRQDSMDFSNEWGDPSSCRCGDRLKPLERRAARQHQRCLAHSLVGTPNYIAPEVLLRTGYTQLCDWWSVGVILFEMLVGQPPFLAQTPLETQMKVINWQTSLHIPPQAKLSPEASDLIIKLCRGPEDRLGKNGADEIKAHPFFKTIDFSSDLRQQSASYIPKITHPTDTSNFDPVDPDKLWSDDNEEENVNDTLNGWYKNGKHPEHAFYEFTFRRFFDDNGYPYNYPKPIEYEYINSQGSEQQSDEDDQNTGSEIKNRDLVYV

[11] = biological target: Insulin-like growth factor 1 receptor (Homo sapiens) (UniProt P08069); assay: Inhibition of IGF1R at 3 uM
Chain of Insulin-like growth factor 1 receptor (Homo sapiens) (P08069 31-736 limits assumed): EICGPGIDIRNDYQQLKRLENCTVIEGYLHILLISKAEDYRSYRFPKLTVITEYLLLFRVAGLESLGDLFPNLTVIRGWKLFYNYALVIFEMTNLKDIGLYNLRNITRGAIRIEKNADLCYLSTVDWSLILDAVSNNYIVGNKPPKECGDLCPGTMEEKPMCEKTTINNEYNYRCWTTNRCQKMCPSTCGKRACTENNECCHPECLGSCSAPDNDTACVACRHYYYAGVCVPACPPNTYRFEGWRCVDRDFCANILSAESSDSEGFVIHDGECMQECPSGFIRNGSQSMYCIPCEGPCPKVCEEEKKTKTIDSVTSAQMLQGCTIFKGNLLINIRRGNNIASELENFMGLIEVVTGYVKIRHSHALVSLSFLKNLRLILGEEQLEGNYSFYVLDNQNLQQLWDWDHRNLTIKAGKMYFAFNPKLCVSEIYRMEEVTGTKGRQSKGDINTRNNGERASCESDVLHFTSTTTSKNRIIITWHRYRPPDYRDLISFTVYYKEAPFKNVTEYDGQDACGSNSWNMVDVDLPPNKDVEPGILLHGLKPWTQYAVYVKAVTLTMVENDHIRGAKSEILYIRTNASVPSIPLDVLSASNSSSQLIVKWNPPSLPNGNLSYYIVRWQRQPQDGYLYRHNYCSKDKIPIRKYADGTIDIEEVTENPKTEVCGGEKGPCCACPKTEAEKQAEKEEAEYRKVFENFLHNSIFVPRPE
Chain of Insulin-like growth factor 1 receptor (Homo sapiens) (P08069 741-1367 limits assumed): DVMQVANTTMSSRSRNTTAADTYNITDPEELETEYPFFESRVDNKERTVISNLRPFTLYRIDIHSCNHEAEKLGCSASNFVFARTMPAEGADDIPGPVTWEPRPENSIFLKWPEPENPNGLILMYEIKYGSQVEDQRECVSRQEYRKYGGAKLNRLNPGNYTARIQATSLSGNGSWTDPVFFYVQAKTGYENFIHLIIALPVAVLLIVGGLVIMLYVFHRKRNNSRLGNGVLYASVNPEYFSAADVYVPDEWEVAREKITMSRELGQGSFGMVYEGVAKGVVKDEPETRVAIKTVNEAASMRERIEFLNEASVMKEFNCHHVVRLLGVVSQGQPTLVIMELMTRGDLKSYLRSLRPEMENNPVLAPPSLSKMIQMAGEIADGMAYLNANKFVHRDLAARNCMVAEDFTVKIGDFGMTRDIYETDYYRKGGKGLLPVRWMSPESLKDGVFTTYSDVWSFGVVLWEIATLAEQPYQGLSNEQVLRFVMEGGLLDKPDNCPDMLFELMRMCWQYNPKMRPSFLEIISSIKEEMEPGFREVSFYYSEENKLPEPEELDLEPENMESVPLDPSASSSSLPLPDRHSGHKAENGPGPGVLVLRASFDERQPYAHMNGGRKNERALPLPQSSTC

[12] = biological target: Inhibitor of nuclear factor kappa-B kinase subunit beta (Homo sapiens) (UniProt O14920); assay: Inhibition of IKK-beta at 3 uM
Chain of Inhibitor of nuclear factor kappa-B kinase subunit beta (Homo sapiens) (O14920 whole entry): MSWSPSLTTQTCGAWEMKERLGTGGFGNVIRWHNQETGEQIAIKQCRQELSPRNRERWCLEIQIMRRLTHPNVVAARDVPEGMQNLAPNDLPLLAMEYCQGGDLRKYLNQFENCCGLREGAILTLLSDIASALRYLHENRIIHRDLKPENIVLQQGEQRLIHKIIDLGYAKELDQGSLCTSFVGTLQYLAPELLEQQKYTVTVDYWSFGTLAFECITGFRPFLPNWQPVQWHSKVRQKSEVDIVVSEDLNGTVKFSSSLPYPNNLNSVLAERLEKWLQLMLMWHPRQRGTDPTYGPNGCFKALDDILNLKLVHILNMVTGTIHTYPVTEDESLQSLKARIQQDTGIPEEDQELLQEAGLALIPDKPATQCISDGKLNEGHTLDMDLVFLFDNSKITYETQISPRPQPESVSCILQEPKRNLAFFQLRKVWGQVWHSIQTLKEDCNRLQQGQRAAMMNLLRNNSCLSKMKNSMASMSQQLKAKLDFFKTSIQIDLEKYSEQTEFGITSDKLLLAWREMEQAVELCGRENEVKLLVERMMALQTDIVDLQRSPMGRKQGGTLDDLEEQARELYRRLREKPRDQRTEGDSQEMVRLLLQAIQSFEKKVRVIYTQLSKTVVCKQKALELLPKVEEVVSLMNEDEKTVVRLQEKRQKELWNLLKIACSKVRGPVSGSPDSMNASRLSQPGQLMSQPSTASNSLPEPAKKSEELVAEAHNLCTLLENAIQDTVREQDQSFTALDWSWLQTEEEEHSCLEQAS

[13] = biological target: MAP kinase-interacting serine/threonine-protein kinase 2 (Homo sapiens) (UniProt Q9HBH9); assay: Inhibition of MKNK2 at 3 uM
[14] = biological target: Serine/threonine-protein kinase 26 (Homo sapiens) (UniProt Q9P289); assay: Inhibition of MST4 at 3 uM
[15] = biological target: Serine/threonine-protein kinase Nek1 (Homo sapiens) (UniProt Q96PY6); assay: Inhibition of NEK1 at 3 uM
[16] = biological target: Mitogen-activated protein kinase 14 (Homo sapiens) (UniProt Q16539); assay: Inhibition of p38-alpha at 3 uM
Chain of Mitogen-activated protein kinase 14 (Homo sapiens) (Q16539 whole entry): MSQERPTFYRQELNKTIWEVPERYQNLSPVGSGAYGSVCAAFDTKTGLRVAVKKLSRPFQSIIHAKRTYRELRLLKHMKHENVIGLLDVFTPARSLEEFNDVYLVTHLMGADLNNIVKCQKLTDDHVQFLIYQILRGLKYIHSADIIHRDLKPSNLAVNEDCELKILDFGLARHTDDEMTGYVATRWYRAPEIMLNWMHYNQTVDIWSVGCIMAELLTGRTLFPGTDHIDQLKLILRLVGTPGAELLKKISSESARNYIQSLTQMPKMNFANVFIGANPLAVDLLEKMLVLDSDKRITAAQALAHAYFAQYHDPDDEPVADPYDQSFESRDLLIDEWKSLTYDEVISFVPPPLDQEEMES

[17] = biological target: Serine/threonine-protein kinase PAK 1 (Homo sapiens) (UniProt Q13153); assay: Inhibition of PAK1 at 3 uM
[18] = biological target: cGMP-dependent protein kinase 1 (Homo sapiens) (UniProt Q13976); assay: Inhibition of PRKG1 at 3 uM
[19] = system: Proto-oncogene tyrosine-protein kinase receptor Ret (Homo sapiens), P07949 [V804M]; assay: Inhibition of RET V804M mutant at 3 uM
[20] = biological target: Serine/threonine-protein kinase RIO1 (Homo sapiens) (UniProt Q9BRS2); assay: Inhibition of RIOK1 at 3 uM
[21] = biological target: Receptor-interacting serine/threonine-protein kinase 1 (Homo sapiens) (UniProt Q13546); assay: Inhibition of RIPK1 at 3 uM
[22] = biological target: Serine/threonine-protein kinase 32C (Homo sapiens) (UniProt Q86UX6); assay: Inhibition of YANK3 at 3 uM
Chain of Serine/threonine-protein kinase 32C (Homo sapiens) (Q86UX6 whole entry): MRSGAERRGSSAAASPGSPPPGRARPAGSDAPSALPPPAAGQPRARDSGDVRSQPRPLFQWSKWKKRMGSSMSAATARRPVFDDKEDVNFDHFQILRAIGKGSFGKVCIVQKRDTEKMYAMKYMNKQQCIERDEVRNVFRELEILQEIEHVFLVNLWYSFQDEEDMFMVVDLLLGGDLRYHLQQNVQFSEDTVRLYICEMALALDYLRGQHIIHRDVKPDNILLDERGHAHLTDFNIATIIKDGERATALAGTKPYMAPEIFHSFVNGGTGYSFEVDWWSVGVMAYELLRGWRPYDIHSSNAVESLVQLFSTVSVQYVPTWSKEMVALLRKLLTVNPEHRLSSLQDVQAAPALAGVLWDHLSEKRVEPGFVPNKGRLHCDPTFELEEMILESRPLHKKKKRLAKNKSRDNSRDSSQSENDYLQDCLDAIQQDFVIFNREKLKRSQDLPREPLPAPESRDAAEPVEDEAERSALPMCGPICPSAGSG

[23] = Half life in Sprague-Dawley rat at 1 mg/kg, iv; conditions: in vivo
[24] = biological target: Alpha-1B adrenergic receptor (Rattus norvegicus) (UniProt P15823); assay: Inhibition of rat adrenergic Alpha-1B receptor at 3 uM
[25] = biological target: Alpha-1D adrenergic receptor (Homo sapiens) (UniProt P25100); assay: Inhibition of human adrenergic Alpha-1D receptor at 3 uM
Procedure, shortened: (§2)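 Counter-screen binding/enzyme panel at single 3 μM, n=2; results as percent inhibition. Species per target as listed (rat NMDA, GABAA sites; human receptors, transporters; rabbit ACE).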

[26] = biological target: B1 bradykinin receptor (Homo sapiens) (UniProt P46663); assay: Inhibition of human bradykinin B1 receptor at 3 uM; procedure, shortened: as §2
[27] = biological target: D(4) dopamine receptor (Homo sapiens) (UniProt P21917); assay: Inhibition of human dopamine D4 receptor at 3 uM; procedure, shortened: as §2
[28] = biological target: Histamine H1 receptor (Homo sapiens) (UniProt P35367); assay: Inhibition of human histamine H1 receptor at 3 uM
[29] = system: Tyrosine-protein kinase ABL1 (Homo sapiens), P00519 [F317L]; assay: Inhibition of ABL1 F317L mutant at 3 uM
[30] = biological target: Tyrosine-protein kinase ABL2 (Homo sapiens) (UniProt P42684); assay: Inhibition of ABL2 at 3 uM
[31] = biological target: Activin receptor type-1 (Homo sapiens) (UniProt Q04771); assay: Inhibition of ACVR1 at 3 uM
[32] = biological target: RAC-gamma serine/threonine-protein kinase (Homo sapiens) (UniProt Q9Y243); assay: Inhibition of AKT3 at 3 uM
[33] = biological target: Ankyrin repeat and protein kinase domain-containing protein 1 (Homo sapiens) (UniProt Q8NFD2); assay: Inhibition of ANKK1 at 3 uM
[34] = biological target: Bone morphogenetic protein receptor type-2 (Homo sapiens) (UniProt Q13873); assay: Inhibition of BMPR2 at 3 uM
[35] = biological target: Tyrosine-protein kinase BTK (Homo sapiens) (UniProt Q06187); assay: Inhibition of BTK at 3 uM
[36] = biological target: 5-hydroxytryptamine receptor 1A (Homo sapiens) (UniProt P08908); assay: Inhibition of human 5HT1A receptor at 3 uM; procedure, shortened: as §2
[37] = biological target: Death-associated protein kinase 2 (Homo sapiens) (UniProt Q9UIK4); assay: Inhibition of DAPK2 at 3 uM
[38] = biological target: Death-associated protein kinase 3 (Homo sapiens) (UniProt O43293); assay: Inhibition of DAPK3 at 3 uM
[39] = biological target: Discoidin domain-containing receptor 2 (Homo sapiens) (UniProt Q16832); assay: Inhibition of DDR2 at 3 uM
[40] = biological target: Serine/threonine-protein kinase 17A (Homo sapiens) (UniProt Q9UEE5); assay: Inhibition of DRAK1 at 3 uM
[41] = biological target: Calcium/calmodulin-dependent protein kinase type 1 (Homo sapiens) (UniProt Q14012); assay: Inhibition of CAMK1 at 3 uM
[42] = biological target: Calcium/calmodulin-dependent protein kinase type 1D (Homo sapiens) (UniProt Q8IU85); assay: Inhibition of CAMK1D at 3 uM
[43] = biological target: Ephrin type-A receptor 5 (Homo sapiens) (UniProt P54756); assay: Inhibition of EPHA5 at 3 uM; procedure, shortened: as §1
[44] = biological target: T1, Epidermal growth factor receptor (Homo sapiens); assay: Inhibition of EGFR E746-A750del mutant at 3 uM; format: protein assay
[45] = biological target: Serine/threonine-protein kinase MRCK alpha (Homo sapiens) (UniProt Q5VT25); conditions: 3 uM

With CN(C)CCOc1cc(-c2cn[nH]c2)ccc1NC(=O)C1COc2ccccc2O1 (stereo not given) [SR-3677] as the compound, how does the inhibition [1] read?
The inhibition was under 10%.

And the inhibition [2]?
Its inhibition is under 10%.

And the inhibition [3]?
Its inhibition is under 10%.

What about the inhibition [4] of the same compound?
Its inhibition is under 10%.

What about the inhibition [5] of the same compound?
The inhibition was under 10%.

What about the inhibition [6] of the same compound?
Its inhibition is under 10%.

What about the inhibition [7] of the same compound?
The inhibition was under 10%.

And the inhibition [8]?
Its inhibition is under 10%.

What about the inhibition [9] of the same compound?
Its inhibition is under 10%.

What about the inhibition [10] of the same compound?
The inhibition was under 10%.

What about the inhibition [11] of the same compound?
Its inhibition is under 10%.

What about the inhibition [12] of the same compound?
The inhibition was under 10%.

And the inhibition [13]?
Its inhibition is under 10%.

And the inhibition [14]?
Its inhibition is under 10%.

What about the inhibition [15] of the same compound?
Its inhibition is under 10%.

What about the inhibition [16] of the same compound?
Its inhibition is under 10%.

And the inhibition [17]?
Its inhibition is under 10%.

And the inhibition [18]?
Its inhibition is under 10%.

And the inhibition [19]?
Its inhibition is under 10%.

And the inhibition [20]?
Its inhibition is under 10%.

What about the inhibition [21] of the same compound?
Its inhibition is under 10%.

What about the inhibition [22] of the same compound?
The inhibition was under 10%.

What about the half-life [23] of the same compound?
Its half-life is 48 min.

And the inhibition [24]?
The inhibition was 68%.

And the inhibition [25]?
Its inhibition is 43%.

What about the inhibition [26] of the same compound?
Its inhibition is -3%.

And the inhibition [27]?
Its inhibition is -2%.

What about the inhibition [28] of the same compound?
Its inhibition is 7%.

What about the inhibition [29] of the same compound?
The inhibition was under 10%.

What about the inhibition [30] of the same compound?
The inhibition was under 10%.

What about the inhibition [31] of the same compound?
Its inhibition is under 10%.

And the inhibition [32]?
Its inhibition is 77%.

And the inhibition [33]?
The inhibition was under 10%.

And the inhibition [34]?
Its inhibition is under 10%.

And the inhibition [35]?
Its inhibition is under 10%.

And the inhibition [36]?
Its inhibition is 6%.

What about the inhibition [37] of the same compound?
Its inhibition is under 10%.

And the inhibition [38]?
Its inhibition is under 10%.

What about the inhibition [39] of the same compound?
The inhibition was under 10%.

And the inhibition [40]?
The inhibition was under 10%.

What about the inhibition [41] of the same compound?
Its inhibition is under 10%.

And the inhibition [42]?
The inhibition was under 10%.

What about the inhibition [43] of the same compound?
The inhibition was under 10%.

What about the inhibition [44] of the same compound?
Its inhibition is under 10%.

And the inhibition [45]?
The inhibition was under 10%.

Source: ChEMBL document CHEMBL1142492 (J Med Chem, 2008)
